Data published in PMC6649664 (Cell host & microbe, 2019).

What was measured:
Type in all cases: cell-based
MRGPRX2 = target: T1, MRGPRX2 (Homo sapiens, UniProt Q96LB1); test: Calcium imaging / FLIPR EC50 determination in HEK293 cells expressing MRGPRX2; details: HEK293 cells stably expressing MRGPRX2 and Gα15
T1 sequence (Q96LB1 1-330): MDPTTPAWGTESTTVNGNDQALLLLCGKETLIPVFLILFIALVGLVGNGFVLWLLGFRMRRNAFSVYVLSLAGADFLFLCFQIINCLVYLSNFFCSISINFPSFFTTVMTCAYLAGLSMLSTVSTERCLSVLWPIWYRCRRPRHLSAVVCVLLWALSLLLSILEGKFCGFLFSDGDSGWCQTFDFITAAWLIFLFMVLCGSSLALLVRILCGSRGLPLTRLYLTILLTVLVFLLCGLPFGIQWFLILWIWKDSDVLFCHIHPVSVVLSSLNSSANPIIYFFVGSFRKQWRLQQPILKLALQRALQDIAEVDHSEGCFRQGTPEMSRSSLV
Summary of the method: (§1)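 HEK293 cells stably co-expressing Gα15 with the receptor were seeded at 4 × 10^4 cells/well and cultured overnight. After dye loading for 60 min at 37°C and 15 min recovery at RT, fluorescence was recorded on a Flexstation for 120 s. Compound, dissolved in HBSS+HEPES, was added as a 3X solution at 30 s. Response was taken as maximum minus minimum signal, averaged from duplicate wells. EC50 was fitted per trial after normalising to that trial's peak response.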

Mrgprb2 = target: T2, Mrgprb2 (Mus musculus, UniProt Q3KNA1); test: Calcium imaging / FLIPR EC50 determination in HEK293 cells expressing Mrgprb2; details: HEK293 cells stably expressing Mrgprb2 and Gα15
T2 sequence (Q3KNA1 1-338): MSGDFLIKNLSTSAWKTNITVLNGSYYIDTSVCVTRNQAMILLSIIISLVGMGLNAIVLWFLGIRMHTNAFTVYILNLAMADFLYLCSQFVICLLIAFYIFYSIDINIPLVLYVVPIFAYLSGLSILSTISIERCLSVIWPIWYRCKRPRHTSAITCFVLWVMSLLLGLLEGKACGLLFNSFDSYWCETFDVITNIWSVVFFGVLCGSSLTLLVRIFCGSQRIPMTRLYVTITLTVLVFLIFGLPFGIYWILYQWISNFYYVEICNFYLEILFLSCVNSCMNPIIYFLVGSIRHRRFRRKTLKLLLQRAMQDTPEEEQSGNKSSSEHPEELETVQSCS
Summary of the method: as §1

LAD2 human mast cells = test: Mast cell degranulation assay; details: 30 min at 37°C
Summary of the method: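 LAD2 cells were washed and resuspended at 0.5 × 10^6 cells/mL in 0.4% BSA-HEPES buffer, then exposed to compound for 30 min at 37°C in 5% CO2. β-Hexosaminidase was measured in supernatants and in 0.1% Triton X-100 lysates by p-nitrophenyl N-acetyl-β-D-glucosamide hydrolysis in 0.1 M sodium citrate (pH 4.5) for 90 min at 37°C. Release is expressed as percent of total content.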

Substance	activation of MRGPRX2-HEK cells (Ca2+ mobilization) (MRGPRX2)	activation of Mrgprb2-HEK cells (Ca2+ mobilization) (Mrgprb2)	β-hexosaminidase release (LAD2 human mast cells)
autoinducer-2 [AI-2]	did not activate	did not activate	did not activate
competence stimulating peptide [CSP]	activated	activated	
